{
  "source": "ChEMBL document CHEMBL4477254",
  "about": "“Synthesis and biological evaluation of some novel triazole hybrids of curcumin mimics and their selective anticancer activity against breast and prostate cancer cell lines” (Bioorg Med Chem Lett, 2016)",
  "key": {"MCF7 [1]": {"test_system": "MCF7", "test": "Cell cycle arrest in human MCF7 cells assessed as accumulation at G2/M phase at 6 uM after 24 hrs by propidium iodide staining based flow cytometry (reference value: 20.30%)", "assay_type": "functional", "outline": "(§1)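 Cells treated 24 h with test compound, MCF-7 at various concentrations and PC-3 at various concentrations; cells harvested, stained with propidium iodide and acquired by flow cytometry for cell cycle phase distribution.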"}, "MCF7 [2]": {"test_system": "MCF7", "test": "Induction of apoptosis in human MCF7 cells assessed as early apoptotic cells at 3 uM after 24 hrs by annexin V-FITC/propidium iodide staining based flow cytometry (reference value: 7.36%)", "assay_type": "functional", "outline": "(§2)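 Apoptosis by Annexin V-FITC/PI dual staining: MCF-7 cells treated 24 h at 3, 6 and 9 µM, then harvested, stained and acquired by flow cytometry; early apoptotic = AnnexinV+/PI−, live = AnnexinV−/PI−, necrotic = AnnexinV−/PI+.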"}, "MCF7 [3]": {"test_system": "MCF7", "test": "Induction of apoptosis in human MCF7 cells assessed as increase in early apoptotic cells after 24 hrs by annexin V-FITC/propidium iodide staining based flow cytometry", "assay_type": "functional, cell-based", "outline": "as §2"}, "MCF7 [4]": {"test_system": "MCF7", "test": "Induction of mitochondrial membrane depolarization in human MCF7 cells at 9 uM after 24 hrs by JC-1 staining based flow cytometry (reference value: 11%)", "assay_type": "functional"}, "MCF7 [5]": {"test_system": "MCF7", "test": "Induction of apoptosis in human MCF7 cells assessed as necrotic cells at 9 uM after 24 hrs by annexin V-FITC/propidium iodide staining based flow cytometry (reference value: 4.76%)", "assay_type": "functional", "outline": "as §2"}, "MCF7 [6]": {"test_system": "MCF7", "test": "Induction of morphological changes in human MCF7 cells assessed as cell detachment at >6 uM after 24 hrs by phase contrast microscopy", "assay_type": "functional, cell-based", "outline": "(§3)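 Cells were exposed to a range of concentrations for 24 h. Cell number and morphology, including detachment from the surface, were assessed by phase-contrast microscopy at 10X magnification.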"}, "MCF7 [7]": {"test_system": "MCF7", "test": "Cell cycle arrest in human MCF7 cells assessed as accumulation at G0/G1 phase at 3 uM after 24 hrs by propidium iodide staining based flow cytometry (reference value: 45.67%)", "assay_type": "functional", "outline": "as §1"}, "MCF7 [8]": {"test_system": "MCF7", "test": "Induction of apoptosis in human MCF7 cells assessed as early apoptotic cells at 9 uM after 24 hrs by annexin V-FITC/propidium iodide staining based flow cytometry (reference value: 7.36%)", "assay_type": "functional", "outline": "as §2"}, "MCF7 [9]": {"test_system": "MCF7", "test": "Decrease in Bcl-2 expression in human MCF7 cells at 3 to 9 uM after 24 hrs by Western blot analysis", "assay_type": "functional, cell-based", "outline": "(§4)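 MCF-7 or PC-3 cells treated with compound for 24 h, harvested; PCNA, Bax and Bcl-2 protein expression checked by Western blotting.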"}, "MCF7 [10]": {"test_system": "MCF7", "test": "Induction of apoptosis in human MCF7 cells assessed as necrotic cells at 3 uM after 24 hrs by annexin V-FITC/propidium iodide staining based flow cytometry (reference value: 4.76%)", "assay_type": "functional", "outline": "as §2"}, "MCF7 [11]": {"test_system": "MCF7", "test": "Induction of apoptosis in human MCF7 cells assessed as decrease in live cells after 24 hrs by annexin V-FITC/propidium iodide staining based flow cytometry", "assay_type": "functional, cell-based", "outline": "as §2"}, "MCF7 [12]": {"test_system": "MCF7", "test": "Induction of morphological changes in human MCF7 cells at 1 to 6 uM after 24 hrs by phase contrast microscopy", "assay_type": "functional, cell-based", "outline": "as §3"}, "[13]": {"test": "Half life in liver microsomes (unknown origin) at 5 ug/ml in presence of NADPH by UPLC analysis", "assay_type": "ADME, Microsome"}, "MCF7 [14]": {"test_system": "MCF7", "test": "Induction of morphological changes in human MCF7 cells assessed as decrease in cell number at 1 to 6 uM after 24 hrs by phase contrast microscopy", "assay_type": "functional, cell-based", "outline": "as §3"}, "[15]": {"test": "Drug metabolism in liver microsomes (unknown origin) assessed as compound remaining at 5 ug/ml after 5 mins in presence of NADPH by UPLC analysis", "assay_type": "ADME, Microsome", "conditions": "read-out: Drug metabolism", "outline": "(§5)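 Microsomal metabolic stability; percentage of compound remaining intact measured after 5 min incubation in presence of microsomes.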"}, "MCF7 [16]": {"test_system": "MCF7", "test": "Cell cycle arrest in human MCF7 cells assessed as accumulation at G0/G1 phase at 9 uM after 24 hrs by propidium iodide staining based flow cytometry (reference value: 45.67%)", "assay_type": "functional", "outline": "as §1"}, "MCF7 [17]": {"test_system": "MCF7", "test": "Induction of apoptosis in human MCF7 cells assessed as viable cells at 9 uM after 24 hrs by annexin V-FITC/propidium iodide staining based flow cytometry (reference value: 82.63%)", "assay_type": "functional", "conditions": "MCF7, 24 h, read-out: Activity", "outline": "(§6)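 MCF-7 cells exposed to 3, 6 or 9 μM and PC-3 cells to 4.8 or 8.8 μM for 24 h, then harvested and dual-stained with Annexin V-FITC/PI and read by flow cytometry. Gates: live AnnexinV⁻/PI⁻, early apoptotic AnnexinV⁺/PI⁻, necrotic AnnexinV⁻/PI⁺.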"}, "MCF7 [18]": {"test_system": "MCF7", "test": "Cell cycle arrest in human MCF7 cells assessed as accumulation at S phase at 3 uM after 24 hrs by propidium iodide staining based flow cytometry (reference value: 34.03%)", "assay_type": "functional", "outline": "as §1"}, "MCF7 [19]": {"test_system": "MCF7", "test": "Induction of apoptosis in human MCF7 cells assessed as late apoptotic cells at 9 uM after 24 hrs by annexin V-FITC/propidium iodide staining based flow cytometry (reference value: 5.25%)", "assay_type": "functional", "outline": "as §2"}, "PC-3 [20]": {"test_system": "PC-3", "test": "Cell cycle arrest in human PC3 cells assessed as accumulation at S phase at 8.8 uM after 24 hrs by propidium iodide staining based flow cytometry (reference value: 25.01%)", "assay_type": "functional", "outline": "as §1"}, "PC-3 [21]": {"test_system": "PC-3", "test": "Cell cycle arrest in human PC3 cells assessed as accumulation at G0/G1 phase at 4.8 uM after 24 hrs by propidium iodide staining based flow cytometry (reference value: 72.73%)", "assay_type": "functional", "outline": "as §1"}, "PC-3 [22]": {"test_system": "PC-3", "test": "Decrease in PCNA levels in human PC3 cells at 4.8 to 8.8 uM after 24 hrs by Western blot analysis", "assay_type": "functional, cell-based", "outline": "as §4"}, "[23]": {"test": "Intrinsic hepatic clearance in liver microsomes (unknown origin) assessed per mg of protein at 8 ug/ml in presence of NADPH by UPLC analysis", "assay_type": "ADME, Microsome", "conditions": "read-out: CLH (converted)"}, "PC-3 [24]": {"test_system": "PC-3", "test": "Cell cycle arrest in human PC3 cells assessed as accumulation at G0/G1 phase at 8.8 uM after 24 hrs by propidium iodide staining based flow cytometry (reference value: 72.73%)", "assay_type": "functional", "outline": "as §1"}, "PC-3 [25]": {"test_system": "PC-3", "test": "Induction of apoptosis in human PC3 cells assessed as increase in early apoptotic cells after 24 hrs by annexin V-FITC/propidium iodide staining based flow cytometry", "assay_type": "functional, cell-based", "outline": "as §6"}, "PC-3 [26]": {"test_system": "PC-3", "test": "Increase in Bax expression in human PC3 cells at 4.8 to 8.8 uM after 24 hrs by Western blot analysis", "assay_type": "functional, cell-based", "outline": "as §4"}, "PC-3 [27]": {"test_system": "PC-3", "test": "Inhibition of colony formation in human PC3 cells incubated for 24 hrs measured till day 7 by crystal violet staining based assay", "assay_type": "functional, cell-based", "outline": "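Cells were treated with a range of concentrations for 24 h. The medium was then replaced with complete medium and cells were grown for 7 days. Colonies were stained with 0.1% crystal violet.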"}, "PC-3 [28]": {"test_system": "PC-3", "test": "Cell cycle arrest in human PC3 cells assessed as accumulation at G2/M phase at 4.8 uM after 24 hrs by propidium iodide staining based flow cytometry (reference value: 2.25%)", "assay_type": "functional", "outline": "as §1"}, "[29]": {"test": "Half life in liver microsomes (unknown origin) at 8 ug/ml in presence of NADPH by UPLC analysis", "assay_type": "ADME, Microsome"}, "[30]": {"test": "Drug metabolism in liver microsomes (unknown origin) assessed as compound remaining at 8 ug/ml after 5 mins in presence of NADPH by UPLC analysis", "assay_type": "ADME, Microsome", "conditions": "read-out: Drug metabolism", "outline": "as §5"}, "PC-3 [31]": {"test_system": "PC-3", "test": "Induction of apoptosis in human PC3 cells assessed as necrotic cells at 8.8 uM after 24 hrs by annexin V-FITC/propidium iodide staining based flow cytometry (reference value: 2.52%)", "assay_type": "functional", "outline": "as §6"}, "PC-3 [32]": {"test_system": "PC-3", "test": "Induction of apoptosis in human PC3 cells assessed as late apoptotic cells at 8.8 uM after 24 hrs by annexin V-FITC/propidium iodide staining based flow cytometry (reference value: 0.80%)", "assay_type": "functional", "outline": "as §6"}},
  "note": "Calls of active or inactive are those of the source. The rule behind the calls is not given here.",
  "data": [
    {"molecule": "O=C1/C(=C/c2ccccc2F)CN(Cc2cn(Cc3ccc(F)cc3)nn2)C/C1=C\\c1ccccc1F", "values": [
      {"measurement": "Activity", "setting": "MCF7 [1]", "value": 43.6, "unit": "%"},
      {"measurement": "Activity", "setting": "MCF7 [2]", "value": 25.08, "unit": "%"},
      {"measurement": "Activity", "setting": "MCF7 [3]", "value": "Dose-dependent effect"},
      {"measurement": "Activity", "setting": "MCF7 [4]", "value": 89.87, "unit": "%"},
      {"measurement": "Activity", "setting": "MCF7 [5]", "value": 9.22, "unit": "%"},
      {"measurement": "Activity", "setting": "MCF7 [6]", "value": "Active"},
      {"measurement": "Activity", "setting": "MCF7 [7]", "value": 38.9, "unit": "%"},
      {"measurement": "Activity", "setting": "MCF7 [8]", "value": 30.88, "unit": "%"},
      {"measurement": "Activity", "setting": "MCF7 [9]", "value": "Active"},
      {"measurement": "Activity", "setting": "MCF7 [10]", "value": 6.18, "unit": "%"},
      {"measurement": "Activity", "setting": "MCF7 [11]", "value": "Dose-dependent effect"},
      {"measurement": "Activity", "setting": "MCF7 [12]", "value": "Active"},
      {"measurement": "half-life at 5 ug/ml", "setting": "[13]", "value": 7.52, "unit": "min"},
      {"measurement": "Activity", "setting": "MCF7 [14]", "value": "Active"},
      {"measurement": "remaining at 5 min, 5 ug/ml", "setting": "[15]", "value": 46, "unit": "%"},
      {"measurement": "Activity", "setting": "MCF7 [16]", "value": 2.22, "unit": "%"},
      {"measurement": "viability at 9 µM", "setting": "MCF7 [17]", "value": 40.3, "unit": "%"},
      {"measurement": "Activity", "setting": "MCF7 [18]", "value": 36.03, "unit": "%"},
      {"measurement": "Activity", "setting": "MCF7 [19]", "value": 19.59, "unit": "%"}
    ]},
    {"molecule": "Cc1ccc(/C=C2\\CN(Cc3cn(Cc4ccccc4F)nn3)C/C(=C\\c3ccc(C)cc3)C2=O)cc1", "values": [
      {"measurement": "Activity", "setting": "PC-3 [20]", "value": 23.61, "unit": "%"},
      {"measurement": "Activity", "setting": "PC-3 [21]", "value": 70.62, "unit": "%"},
      {"measurement": "Activity", "setting": "PC-3 [22]", "value": "Active"},
      {"measurement": "CLint scaled at 8 ug/ml", "setting": "[23]", "value": 2630, "unit": "mL/min/kg"},
      {"measurement": "Activity", "setting": "PC-3 [24]", "value": 67.5, "unit": "%"},
      {"measurement": "Activity", "setting": "PC-3 [25]", "value": "Dose-dependent effect"},
      {"measurement": "Activity", "setting": "PC-3 [26]", "value": "Active"},
      {"measurement": "inhibition", "setting": "PC-3 [27]", "value": "Dose-dependent effect"},
      {"measurement": "Activity", "setting": "PC-3 [28]", "value": 8.36, "unit": "%"},
      {"measurement": "half-life at 8 ug/ml", "setting": "[29]", "value": 15.9, "unit": "min"},
      {"measurement": "remaining at 5 min, 8 ug/ml", "setting": "[30]", "value": 66, "unit": "%"},
      {"measurement": "Activity", "setting": "PC-3 [31]", "value": 0.75, "unit": "%"},
      {"measurement": "Activity", "setting": "PC-3 [32]", "value": 0.88, "unit": "%"}
    ]}
  ]
}
